Legend:
[1] = molecular target: D(3) dopamine receptor (Homo sapiens, UniProt P35462); experiment: Displacement of [125I]-IABN from human D3 receptor transfected in human HEK 293 cells by gamma-counting; assay type: cell-based, HEK293
How it was run: (§1)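 Nonspecific binding defined with 20 µM (+)-butaclamol. Inhibitor spans 5 log units at two points per decade, in triplicate. Filtration and gamma counting. One-site IC50 converted to Ki by Cheng–Prusoff. At least three independent experiments.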

[2] = Partition coefficient, log P of the compound; assay type: physicochemical; conditions: octanol/water
[3] = molecular target: D(2) dopamine receptor (Homo sapiens, UniProt P14416); experiment: Displacement of [125I]-IABN from human D2 receptor transfected in human HEK 293 cells by gamma-counting; assay type: cell-based, HEK293; how it was run: as §1
Chain of D(2) dopamine receptor (P14416 whole entry): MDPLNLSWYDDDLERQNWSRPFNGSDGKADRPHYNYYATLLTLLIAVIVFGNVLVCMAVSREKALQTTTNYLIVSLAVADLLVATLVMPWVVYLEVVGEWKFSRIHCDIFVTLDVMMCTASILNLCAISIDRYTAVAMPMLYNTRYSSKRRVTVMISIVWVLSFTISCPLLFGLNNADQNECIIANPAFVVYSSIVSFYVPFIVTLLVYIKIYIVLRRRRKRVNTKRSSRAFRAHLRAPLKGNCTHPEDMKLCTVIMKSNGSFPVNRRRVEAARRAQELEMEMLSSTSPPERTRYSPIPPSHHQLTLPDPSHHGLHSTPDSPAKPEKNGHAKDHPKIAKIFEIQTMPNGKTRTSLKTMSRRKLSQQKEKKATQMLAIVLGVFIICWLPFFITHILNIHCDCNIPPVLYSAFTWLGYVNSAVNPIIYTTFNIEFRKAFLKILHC

[4] = organism: Homo sapiens; experiment: Selectivity ratio of Ki for human D2 receptor to Ki for human D3 receptor
How it was run: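 Selectivity index is Ki(D2)/Ki(D3). Both Ki values come from [125I]IABN competition on membranes of HEK 293 cells stably expressing the human receptor. Incubation was 60 min at 37°C at pH 7.5, with Cheng–Prusoff correction.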

[5] = molecular target: Sigma non-opioid intracellular receptor 1 (Cavia porcellus, UniProt Q60492); experiment: Displacement of [3H]-pentazocine from guinea pig sigma1 receptor by liquid scintillation counting
Chain of Sigma non-opioid intracellular receptor 1 (Q60492 whole entry): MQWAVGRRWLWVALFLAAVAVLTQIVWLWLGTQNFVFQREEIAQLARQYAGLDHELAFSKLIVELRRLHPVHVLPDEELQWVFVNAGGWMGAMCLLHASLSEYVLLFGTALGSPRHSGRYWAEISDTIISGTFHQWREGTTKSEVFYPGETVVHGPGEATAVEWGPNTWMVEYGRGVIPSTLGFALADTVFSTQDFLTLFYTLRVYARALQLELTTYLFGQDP
How it was run: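 Guinea pig brain membranes (~300 µg protein) incubated with ~5 nM (+)-[3H]-pentazocine for 90 min at room temperature in Tris-HCl/NaCl/EDTA pH 7.4. […] Filtration and scintillation counting. IC50 taken from a one-site fit.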

[6] = molecular target: T1, D(4) dopamine receptor (Homo sapiens, UniProt P21917); experiment: Binding affinity to human D4 receptor transfected in human HEK293 cells by gamma-counting; assay type: cell-based; how it was run: as §1
T1 sequence (P21917 whole entry): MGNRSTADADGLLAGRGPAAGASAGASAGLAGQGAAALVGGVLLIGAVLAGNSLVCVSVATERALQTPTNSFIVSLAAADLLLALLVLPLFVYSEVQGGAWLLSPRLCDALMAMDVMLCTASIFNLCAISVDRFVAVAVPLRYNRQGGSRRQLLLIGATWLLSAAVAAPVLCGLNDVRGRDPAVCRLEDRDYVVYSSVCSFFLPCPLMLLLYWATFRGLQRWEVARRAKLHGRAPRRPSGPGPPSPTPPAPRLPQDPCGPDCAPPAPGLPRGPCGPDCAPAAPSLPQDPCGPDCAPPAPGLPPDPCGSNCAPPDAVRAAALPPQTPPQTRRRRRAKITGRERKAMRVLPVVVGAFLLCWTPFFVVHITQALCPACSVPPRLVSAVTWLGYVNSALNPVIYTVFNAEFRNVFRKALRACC

Chain of D(3) dopamine receptor (P35462 whole entry): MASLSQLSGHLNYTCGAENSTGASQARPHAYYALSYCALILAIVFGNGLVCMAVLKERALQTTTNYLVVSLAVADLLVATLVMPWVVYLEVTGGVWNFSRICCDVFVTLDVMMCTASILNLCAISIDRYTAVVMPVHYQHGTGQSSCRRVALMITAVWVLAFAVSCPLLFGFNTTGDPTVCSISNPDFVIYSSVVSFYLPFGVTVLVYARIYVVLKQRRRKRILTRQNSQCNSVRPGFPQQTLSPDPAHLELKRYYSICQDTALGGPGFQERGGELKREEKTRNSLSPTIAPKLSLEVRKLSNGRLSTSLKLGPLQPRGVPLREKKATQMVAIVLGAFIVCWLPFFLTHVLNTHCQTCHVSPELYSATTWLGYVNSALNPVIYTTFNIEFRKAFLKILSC

Row | Ki [1] [nM] | logP [2] | Ki [3] [nM] | Ratio Ki [4] | Ki [5] [nM] | Ki [6] [nM] | Structure (SMILES)
1 | 6.2 | 3.08 | – | – | – | – | COc1ccccc1N1CCN(CCCCNC(=O)c2ccc(OCCOCCF)cc2)CC1
2 | 6.2 | 3.55 | 55.3 | 8.9 | – | – | COc1ccccc1N1CCN(C/C=C/CNC(=O)c2ccc(OCCF)cc2)CC1
3 | 2.4 | 2.94 | 54.5 | – | 3540 | 804 | COc1ccccc1N1CCN(CCCCNC(=O)c2ccc(CCF)cc2)CC1
4 | 0.8 | 3.09 | 34.4 | 43 | 1260 | 896 | COc1ccccc1N1CCN(CCCCNC(=O)c2ccc(N(C)C)cc2)CC1
5 | 13.6 | 4.49 | 13.4 | 1 | – | – | COc1ccccc1N1CCN(C/C=C/CNC(=O)c2cc(Br)ccc2OCCF)CC1
6 | 0.52 | 3.73 | 15.1 | – | 4360 | 990 | O=C(NCCCCN1CCN(c2ccccc2OCCF)CC1)c1ccc(OCCF)cc1
7 | 1.1 | 4.74 | 70.5 | 64 | 7780 | 182 | O=C(NC/C=C/CN1CCN(c2ccccc2OCCF)CC1)c1ccc(-c2ccsc2)cc1
8 | 18.5 | 3.66 | 17.8 | 1 | – | – | COc1ccccc1N1CCN(C/C=C/CNC(=O)c2cc(C)ccc2OCCF)CC1
9 | 13.8 | 4.15 | 57.6 | 4.2 | – | – | COc1ccccc1N1CCN(C/C=C/CNC(=O)c2cc(Br)cc(OC)c2OCCF)CC1
10 | 2.5 | 3.34 | 14.2 | – | – | – | O=C(NCCCCN1CCN(c2ccccc2OCCF)CC1)c1ccc(OCCOCCF)cc1
11 | – | 4.67 | – | – | 20900 | 246 | O=C(NCCCCN1CCN(c2ccccc2OCCF)CC1)c1ccc(-c2ccsc2)cc1
12 | 1.1 | 3.61 | 17.7 | 16.1 | 7200 | 890 | O=C(NC/C=C/CN1CCN(c2ccccc2OCCF)CC1)c1ccc(CCF)cc1
13 | 6.9 | 3.68 | 21.4 | 3.1 | – | – | O=C(NCCCCN1CCN(c2ccccc2OCCF)CC1)c1ccc(CCF)cc1
14 | 8.4 | 3.81 | 37.9 | 4.5 | – | – | O=C(NC/C=C/CN1CCN(c2ccccc2OCCF)CC1)c1ccc(OCCF)cc1
15 | 3.6 | 3.83 | 35.2 | 9.8 | – | – | CN(C)c1ccc(C(=O)NC/C=C/CN2CCN(c3ccccc3OCCF)CC2)cc1
16 | 1.1 | 3.48 | 27.1 | 25 | 4780 | 1400 | COc1ccccc1N1CCN(CCCCNC(=O)c2ccc(OCCF)cc2)CC1
17 | 24.9 | 3.43 | 131 | 5.2 | – | – | COc1ccccc1N1CCN(C/C=C/CNC(=O)c2ccc(CCF)cc2)CC1
18 | 5.2 | 2.98 | 31.7 | 6.1 | – | – | O=C(NCCCCN1CCN(c2ccccc2OCCF)CC1)c1ccc(OCCOCCOCCF)cc1
19 | 10.9 | 4.73 | 13.2 | 1.2 | – | – | COc1ccccc1N1CCN(C/C=C/CNC(=O)c2cc(I)ccc2OCCF)CC1
20 | 4.2 | 2.72 | 52 | 12.2 | 4870 | 2100 | COc1ccccc1N1CCN(CCCCNC(=O)c2ccc(OCCOCCOCCF)cc2)CC1
21 | 0.65 | 3.75 | 15.1 | – | 1960 | 890 | CN(C)c1ccc(C(=O)NCCCCN2CCN(c3ccccc3OCCF)CC2)cc1
22 | 19.6 | 3.41 | 64.8 | 3.3 | – | – | O=C(NC/C=C/CN1CCN(c2ccccc2OCCF)CC1)c1ccc(OCCOCCF)cc1
23 | 18.2 | 3.16 | 59.2 | 3.3 | – | – | COc1ccccc1N1CCN(C/C=C/CNC(=O)c2ccc(OCCOCCF)cc2)CC1
